From PubChem BioAssay
Hits are enriched below; roughly 2.3% of the tested compounds scored in any of these assays.
ABCB1 block = inhibitors of human ABCB1 transporter, ABCG2 counter-screen; CCRF-Adr cells, JC-1 efflux, flow cytometry; inhibition, % at 6.6 µM; hit rate 0.067% among 190,000; in the data active = inhibition above about 40%;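 also: higher value means more JC-1 retained so stronger ABCB1 efflux block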
Autophagy HCS = autophagy modulation, high-content screen; calls only at 10 µM (by protocol); MEF GFP-LC3 puncta imaging; test concentration mostly 10 µM; AID 463193; hit rate 0.98% among 190,000;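 active = percentage of spot-positive cells more than 3 SD above its plate mean, without a fluorescence outlier flag or 80% toxicity; inconclusive = no clear call, values can overlap the other calls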
sdo1 growth = compounds rescuing growth of sdo1-depleted yeast, bone marrow failure model | S. cerevisiae sdo1-depleted JHY4D growth rescue, OD600 30 h; hits give high values; pdr5 snq2 efflux-pump mutant strain | z-score at 10 µM | hit rate 0.21% among 140,000 | AID 817;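 active = z-score above 3 at both the 24 hr and the 30 hr optical density reads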
ABCG2 inh = inhibitors of human ABCG2 transporter, ABCB1 counter-screen; Q9UNQ0; IgMXP3 cells, JC-1 efflux, flow cytometry; inhibition, % at 6.6 µM; hit rate 0.1% among 190,000; AID 1325;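 active = inhibition above 80%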
Target sequence (Q9UNQ0 whole entry, looked up): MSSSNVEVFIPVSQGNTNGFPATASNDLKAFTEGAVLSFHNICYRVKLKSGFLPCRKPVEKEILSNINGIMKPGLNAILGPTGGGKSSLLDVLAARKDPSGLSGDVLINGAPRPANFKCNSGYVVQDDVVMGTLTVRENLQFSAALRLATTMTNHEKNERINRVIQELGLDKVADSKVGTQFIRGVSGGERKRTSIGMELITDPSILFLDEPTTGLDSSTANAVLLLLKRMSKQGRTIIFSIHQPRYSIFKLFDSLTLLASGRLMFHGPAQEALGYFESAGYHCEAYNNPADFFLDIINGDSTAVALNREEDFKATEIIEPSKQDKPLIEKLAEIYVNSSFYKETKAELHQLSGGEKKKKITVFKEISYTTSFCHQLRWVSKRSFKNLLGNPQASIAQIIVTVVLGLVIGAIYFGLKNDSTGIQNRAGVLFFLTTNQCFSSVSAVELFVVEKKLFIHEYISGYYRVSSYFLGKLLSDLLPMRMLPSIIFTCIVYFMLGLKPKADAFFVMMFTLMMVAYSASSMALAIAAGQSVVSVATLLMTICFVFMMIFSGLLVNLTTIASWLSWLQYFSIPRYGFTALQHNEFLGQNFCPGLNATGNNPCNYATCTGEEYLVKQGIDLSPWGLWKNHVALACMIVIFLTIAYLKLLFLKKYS
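Incubation: cells with compound and JC-1, 10 min at 25 °C, rotating, no wash / Test system: IgMXP3 (ABCG2) plus far-red-tagged CCRF-Adr (ABCB1) cells / Compound dosing: one concentration, 6.6 µM final / Also added: JC-1 fluorescent substrate / Evaluation: efflux inhibition in percent versus controls / Detection: flow cytometry, 530 nm JC-1 signal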
Insulin prom up = MIN6 insulin promoter up-regulation | MIN6 insulin promoter-GFP reporter, high-content imaging; hits give high values | z-score at 5 µM | hit rate 0.3% among 190,000;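 active = z-score above 3 at 5 µM with at least 500 cells counted in the well; inconclusive = wells under 500 cells, flagged as cytotoxic or low count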
ROMK primary = modulators of human ROMK potassium channel; AID 1918; hit rate 2% among 130,000; Tet-inducible ROMK, thallium flux fluorescence; actives lie on both sides; B-score at 10 µM;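 active = signal ratio slope over the read window, or its plate-corrected B-score, at least 3 SD from the plate mean, either direction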;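 also: B-score of the F/F0 ratio slope over 7 to 12 s after thallium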
ROMK retest = human ROMK channel modulation, retest confirmation; shares compounds with ROMK primary; ROMK thallium flux, fluorescence ratio; hits give low values; normalized thallium flux (F/F0 slope) at 10 µM; hit rate 54% among 3,000; AID 1917;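 active = Flux at 10 µM at least 3 SD below or above vehicle control mean in one or both replicates; inconclusive = no clear call, values can overlap the other calls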
Hits are given with their value; . = inactive; ? = inconclusive; / = no result shown; + = active, no number.

SMILES	ABCB1 block	Autophagy HCS	sdo1 growth	ABCG2 inh	Insulin prom up	ROMK primary	ROMK retest
CN(CCC#N)C(=O)COC(=O)c1ccc(Cl)c(S(=O)(=O)N(C)c2ccccc2)c1	.	.	/	.	.	/	/
O=C(NNS(=O)(=O)c1ccc(F)cc1F)c1csc(-c2cccnc2)n1	/	/	/	/	.	/	/
COC(=O)C1=C(C)N(c2ccc(F)cc2)/C(=C/c2ccc(O)cc2)C1=O	.	.	/	.	/	.	/
COc1ccc(OC)c(CNC(=O)CCCc2cn(C)c3ccccc23)c1	.	.	.	.	.	1.3	?
Fc1ccc(-c2ccc(/C=N\n3cnnc3)o2)cc1Cl	.	.	.	.	.	.	/
CN(Cc1ccc(Cl)cc1)C(=O)CCl	.	.	/	.	/	-4.66	?
Cc1cccc(C(=O)NC(=S)NNC(=O)Cc2ccccc2)c1	.	.	.	.	.	.	/
CCN(C(=O)c1cnc(OC)cc1C(F)(F)F)c1ccc(Cl)cc1Cl	/	/	/	/	.	/	/
CCn1c(=O)c(=O)[nH]c2cc(C(=O)NC3CCCc4ccccc43)ccc21 (stereo not drawn)	.	.	.	.	.	3.22	.
Cc1cc(C)nc(S/C=C/C(=O)c2ccccc2F)n1	/	/	/	/	.	/	/
COc1ccccc1C1=NC(c2ccc(C)cc2)N=C1C (stereo not drawn)	.	.	/	.	.	-2.7	.
COc1ccc(N/N=C(\C#N)C(=N)SCc2ccccc2)cc1	.	.	/	.	.	/	0.0532
COc1ccc(NN=Nc2nc3c([nH]2)c(=O)n(C)c(=O)n3C)cc1	/	/	/	/	.	.	/
COC(=O)c1ccccc1NC(=O)/C=N/O	.	.	.	.	.	.	/
Cc1cc(C(=O)CSc2nc3ccccc3c(=O)n2C)c(C)n1CC1CCCO1 (stereo not drawn)	.	.	/	.	?	-8.54	0.0603
O=C(Cn1c(CO)nc2ccccc21)Nc1ccccc1Cl	.	.	/	.	.	-2.5	0.062
CCOC(=O)c1sc2nc3c(SCCC#N)cc(C(=O)c4cc(F)ccc4O)cn3c(=O)c2c1C	.	.	.	.	.	-3.8	.
COc1cccc(/C=N/NC(=O)NC2CCCCC2)c1O	/	/	/	/	.	/	/
Cc1ccc(-n2ncc(C(=O)Nc3cc(Cl)cc(Cl)c3)c2C2CCNCC2)cc1C	.	+	/	.	?	-6.12	0.0479
CCOc1ccccc1N1CCN(C(=O)Nc2cccc(Cl)c2)CC1	.	.	.	.	.	-3.09	.
N#Cc1c(-c2ccccc2)ccnc1N1CCOCC1	.	.	/	.	.	.	/
Cc1cn2c(N)c(C=C3C=C(Cl)C(=O)C(Cl)=C3)c(=O)nc2s1	.	.	/	.	.	-6.1	0.025
CN(CCC1CCCCO1)C(=O)CCc1nnc(C2CCCCC2)o1 (stereo not drawn)	.	.	/	.	.	.	/
CCc1ccc(-c2nc(CSCC(=O)N3CCN(c4ncccn4)CC3)c(C)o2)cc1	.	.	.	.	.	/	0.0635
O=C(COC(=O)Cc1ccccc1[N+](=O)[O-])NCc1ccc(F)cc1	.	.	.	.	.	/	/
SMILES	ABCB1 block	Autophagy HCS	sdo1 growth	ABCG2 inh	Insulin prom up	ROMK primary	ROMK retest
COc1ccc(/C=C(/C(=O)c2ccc(Cl)cc2Cl)n2cncn2)cc1	.	.	.	.	.	.	/
COc1cc(C2CC(=O)c3c([nH]c(C(=O)OCCOC(C)C)c3C)C2)cc(OC)c1OC (stereo not drawn)	.	/	.	.	/	/	0.063
CCN(CC)S(=O)(=O)c1ccc(C)c(NS(=O)(=O)c2cc(/C=C/C(=O)O)cc(OC)c2OC)c1	.	.	/	.	.	.	/
O=C(Nc1cccc(Cl)c1)N1CCN(C/C=C/c2ccccc2)CC1	.	.	.	.	.	-3.58	?
Cc1cc(C(=O)COc2ccc(F)cc2Br)c(C)n1C	.	.	/	.	.	-1.86	?
Cc1ccc(/C=C/C(=O)Nc2ccc(S(N)(=O)=O)cc2)o1	.	.	/	.	.	.	/
